# Screening results (PubChem)
# Shown are actives, neighbours in structure and some others; about 4.5% of the full set was active somewhere.
# TAAR1 agonist: human TAAR1 agonists, primary screen, Fluo-8 calcium fluorescence, CHO RD-HGA16 cells; 360,000 tested, 0.99% active; vehicle wells 0%, saturating PEA agonist 100%; activation, % at 3 µM; Trace amine-associated receptor 1 (Homo sapiens), Q96RJ0;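 active means activation above the mean activation of all test compounds in the run plus 3 SD, cut at about 38% in these data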
# Target sequence (Q96RJ0 whole entry, looked up): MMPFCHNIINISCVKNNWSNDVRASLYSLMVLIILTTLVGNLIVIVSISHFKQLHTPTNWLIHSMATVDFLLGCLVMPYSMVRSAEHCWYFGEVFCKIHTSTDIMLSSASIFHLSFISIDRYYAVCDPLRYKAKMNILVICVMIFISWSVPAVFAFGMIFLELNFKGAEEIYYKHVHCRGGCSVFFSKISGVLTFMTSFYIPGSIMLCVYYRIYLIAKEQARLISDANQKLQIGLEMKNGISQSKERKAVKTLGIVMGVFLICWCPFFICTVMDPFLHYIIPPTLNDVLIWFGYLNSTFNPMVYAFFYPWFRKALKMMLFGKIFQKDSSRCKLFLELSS
#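 Benchmarks: low control DMSO, high control PEA (EC100); System: CHO RD-HGA16 cells carrying human TAAR1 plus Gα16; Detection: Fluo-8 fluorescence, 5 s baseline then 140 s kinetic read; Schedule: 17-24 h plating, Fluo-8 75 min 37 °C, 30 min RT; Read-out basis: % activation from peak over basal fluorescence ratio, DMSO-to-PEA scaled.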
# OX1R antag-1: OX1R (HCRTR1) antagonists, primary screen, fluorescence, CHO/OX1R cells, Fluo-8 calcium, orexin A | Orexin/Hypocretin receptor type 1 (Homo sapiens), O43613 | Fluo-8 calcium fluorescence | inhibition, % at 5 µM | 330,000 tested, 0.43% active;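 active means inhibition above its plate's threshold, mean inhibition of all tested compounds on the plate plus 3 SD, cut at about 37% in these data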;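 further: 0% = orexin A challenge wells and 100% = SB-334867-A antagonist wells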
# OX1R antag-2: antagonists of human orexin 1 receptor (OX1R) | 330,000 tested, 1.8% active | AID 485270, 2010 | Orexin/Hypocretin receptor type 1 (Homo sapiens), O43613 | OX1R-expressing cells, FRET antagonist read-out | inhibition, % at 6.6 µM; in the data active means inhibition mostly above about 38%, no sharp cut-off; inactive means mostly below about 40%;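 further: 0% = agonist challenge alone and 100% = reference antagonist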
# TAAR1 antag: human TAAR1 antagonists, primary screen, Fluo-8 calcium fluorescence, CHO RD-HGA16 cells. Trace amine-associated receptor 1 (Homo sapiens), Q96RJ0. antagonist. inhibition, % at 3 µM. 360,000 tested, 1.5% active;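 active means inhibition above a per-plate cutoff, the mean inhibition of test compounds on that plate plus 3 SD, cut at about 49% in these data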;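 further: 0% = DMSO plus EC80 beta-PEA response and 100% = DMSO alone without agonist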
#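 System: CHO RD-HGA16 cells bearing hTAAR1. Reagent: EC80 β-phenethylamine stimulus. Schedule: seeding 17-24 h prior, 75-min 37 °C, 30-min RT dye loading. Signal: Fluo-8 intracellular calcium dye fluorescence, real-time kinetic reads. Read-out: % inhibition from peak post-agonist over basal fluorescence ratio. Benchmarks: vehicle wells and EC80 agonist wells. Replicates: n of 1.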
# GPR7 antag: GPR7 receptor antagonists, primary screen, cell-based, fluorescence, single concentration; AID 1861, 2009; 290,000 tested, 1.1% active; inhibition, % at 4.4 µM; GPR7-expressing cells, fluorescence antagonist assay; Neuropeptides B/W receptor type 1 (Homo sapiens), P48145; in the data active means inhibition above about 16%, passing the limit was not always enough;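 further: cells stimulated with the agonist NPW; 0% = agonist with vehicle and 100% = vehicle without agonist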
# Target sequence (P48145 whole entry, looked up): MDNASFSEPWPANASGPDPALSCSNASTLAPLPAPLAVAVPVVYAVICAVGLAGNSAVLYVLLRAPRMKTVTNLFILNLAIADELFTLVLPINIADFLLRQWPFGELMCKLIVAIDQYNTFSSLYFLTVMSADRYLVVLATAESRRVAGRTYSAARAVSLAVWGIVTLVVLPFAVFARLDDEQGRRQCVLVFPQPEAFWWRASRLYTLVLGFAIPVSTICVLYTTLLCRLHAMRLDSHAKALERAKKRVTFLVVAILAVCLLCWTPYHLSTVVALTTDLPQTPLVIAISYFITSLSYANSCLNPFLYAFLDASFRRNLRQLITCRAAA
# CHO parental Ca: ATP-evoked calcium signal inhibitors, parental CHO, primary screen, counter-screen for OX1R antagonist project, cell-based, fluorescence, Fluo-8 calcium dye; parental CHO-K1, ATP-induced calcium, Fluo-8 fluorescence; inhibition, % at 5.6 µM; 330,000 tested, 0.63% active;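 active means inhibition above that plate's mean sample inhibition plus 3 SD, cut at about 26% in these data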;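 further: 0% = ATP-challenged DMSO wells and 100% = DMSO wells without ATP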
#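 Test system: untransfected parental CHO cell line; also added: ATP stimulus; dosing: 5.6 µM, single dose; signal: calcium-sensitive Fluo-8 fluorescence; measure: percent inhibition of ATP-evoked calcium rise, normalized to controls; benchmarks: low control ATP plus DMSO, high control DMSO only; replication: one well per compound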
# GPR7 antag conf: GPR7 receptor antagonists, confirmation, cell-based, fluorescence, single concentration | GPR7-expressing cells, calcium fluorescence antagonist mode | shares compounds with GPR7 antag | AID 1952, 2009 | 2,400 tested, 52% active | inhibition, % at 4.4 µM; in the data active means inhibition above about 24%;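 further: stimulated with the GPR7 agonist NPW; 0% = agonist plus vehicle and 100% = vehicle alone without agonist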
# MCHR1 antag: MCHR1 antagonists in cells, counter-screen for GPR7 antagonist project, cell-based, fluorescence, human. inhibition, % at 4.4 µM. shares compounds with GPR7 antag. 2,400 tested, 62% active. MCHR1-expressing cells, fluorescence antagonist assay; in the data active means inhibition above about 22%;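 further: 0% = vehicle with agonist and 100% = vehicle without agonist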
# * = called active by the depositor; · = no result given.
SMILES,TAAR1 agonist,OX1R antag-1,OX1R antag-2,TAAR1 antag,GPR7 antag,CHO parental Ca,GPR7 antag conf,MCHR1 antag
CC1(C)CC(=O)c2c(O)cc(OCC(=O)N3CCN(c4ccc(F)cc4)CC3)cc2O1,4,-22,9,9,-6,-15,·,·
Cc1ccc2c(c1)c1c(n2CC(O)CNC2CCCCC2)CCCC1 (stereo unspecified),24,-4,13,11,32*,19,56*,54*
O=C(c1ccccc1)N1CCC2CCN(S(=O)(=O)c3ccccc3)CC21 (stereo unspecified),1,·,·,-26,·,·,·,·
OCC[C@@H]1C[C@H](O)[C@@H](O)[C@]2(OCCc3cc(C(F)(F)F)ccc32)O1,0,·,·,-35,·,·,·,·
CC1CC(C)CN(c2ccc([N+](=O)[O-])cc2-c2nn[nH]n2)C1 (stereo unspecified),7,-16,51,7,5,-4,·,·
Cc1ccc2sc(N(CCCN(C)C)C(=O)c3ccc(Br)s3)nc2c1C,27,-20,21,19,41*,2,51*,56*
CCc1ccccc1NC(=O)CN1CCN(CC(=O)NCc2ccc(Cl)cc2)CC1,5,-22,12,-3,·,-21,·,·
COC(=O)C1=C(N)Oc2cc(N(C)C)ccc2C1c1ccccc1OC (stereo unspecified),13,-22,17,-7,25*,-16,9,33*
COCCCN1CCN(C2Cc3ccccc3Sc3ccc(Cl)cc32)CC1 (stereo unspecified),11,2,5,6,24*,-15,23,34*
CN(C)S(=O)(=O)c1cccc(NC(=S)NC(=O)C2CCCCC2)c1,14,-40,10,-7,32*,-35,1,35*
O=C(NC1CCCCCCC1)C1c2ccccc2C(=O)N1Cc1cccs1 (stereo unspecified),0,-27,27,-2,27*,-14,32*,13
Cc1cc([N+](=O)[O-])nn1CC(=O)Nc1c(C)n(C)n(-c2ccccc2)c1=O,3,-19,29,-1,31*,-14,-2,1
OCCN(Cc1ccccc1)c1ncnc2sccc12,3,-21,10,3,-2,5,·,·
Cc1nc(NCCO)c(C#N)c2c1COC(C)(C)C2,7,2,4,12,26*,-8,-21,-5
Cc1ccc(OCCCN2CCC(C(O)(c3ccccc3)c3ccccc3)CC2)cc1,31,·,·,13,·,·,·,·
Cc1ccccc1NC(=O)CCN1CCCC1,6,-17,-4,-25,-1,-1,·,·
Cc1ccc(S(=O)(=O)NCc2ccc(C(=O)N3CCN(c4ccc([N+](=O)[O-])cc4)CC3)cc2)cc1,-1,-12,0,-31,41*,23,26*,67*
CCN(c1ccccc1)S(=O)(=O)c1ccc(NC(=O)c2nc(S(C)(=O)=O)ncc2Cl)cc1,·,62*,20,·,98*,46*,97*,102*
Cc1nc2cc(NC(=O)N(C)c3ccc4ccccc4c3)ccc2o1,2,-11,21,-5,32*,-9,11,26*
CCCC(=O)N1CCCC1(C)C(=O)Nc1ccc2cn[nH]c2c1 (stereo unspecified),1,·,·,-25,·,·,·,·
Cc1cc(NC(=O)C(C)SCC(=O)Nc2ccccc2C(C)(C)C)no1 (stereo unspecified),11,-1,14,-32,·,-16,·,·
C=C1C(O)[C@@H]2O[C@]3(CC[C@H](/C=C/C(C)[C@@H]4CC(C)=CC5(O[C@H](C[C@@](C)(O)CO)CCC5O)O4)O3)CC[C@H]2O[C@@H]1C(O)CC(C)[C@H]1OC2(CCCCO2)CCC1C (stereo partly specified),·,6,20,·,·,-9,·,·
CCOC(=O)C1CCCN(S(=O)(=O)c2cc3[nH]c(=O)c(=O)[nH]c3cc2C)C1 (stereo unspecified),1,0,8,3,10,10,·,·
CN(Cc1ccccc1)C(=O)c1cccc(NC(=O)Cc2cccc(NC(=O)C3CCN(C(=O)C4CCC4)CC3)c2)c1,-1,·,·,7,·,·,·,·
CN(C)CCCn1c2c(c(SCC(=O)Nc3ccc4c(c3)OCCO4)nc1=O)CCC2,0,-10,9,0,·,-15,·,·
SMILES,TAAR1 agonist,OX1R antag-1,OX1R antag-2,TAAR1 antag,GPR7 antag,CHO parental Ca,GPR7 antag conf,MCHR1 antag
CCCCNc1c(-c2cccc(SC3CCCCC3)c2)nc2ccc(Cl)cn12,3,-36,29,26,·,-40,·,·
CC(C)=NOCC(=O)Nn1c(COc2c(C)cccc2C)nc2ccccc2c1=O,4,-33,5,6,26*,-13,-16,-3
CCCC(=O)Nc1ccc(NC(=S)NC(=O)c2ccccc2[N+](=O)[O-])cc1,0,-31,10,7,12,-4,·,·
c1ccc2c(c1)OC(CCCN1CCCCC1)c1ccccc1S2 (stereo unspecified),35,15,9,-14,25*,-6,33*,54*
O=C(COc1ccccc1)Nc1cccc(-c2nn[nH]n2)c1,-1,-8,10,5,-13,-3,·,·
CN(CC(=O)NCc1ccc(F)cc1)CC(=O)Nc1ccc(Cl)c(C(F)(F)F)c1,37,57*,34,15,28*,67*,27*,61*
O=C1C2CC=CCC2C(=O)N1c1ccc(NCCc2ccc(O)cc2)c([N+](=O)[O-])c1 (stereo unspecified),20,4,22,40,31*,17,28*,55*
C[C@@H]1CN([C@H](C)CO)C(=O)CCCn2cc(nn2)CO[C@H]1CN(C)C(=O)Nc1ccc(F)cc1,1,·,·,-1,·,·,·,·
N=c1n(Cc2ccccc2)c2ccccc2n1CC(O)COc1ccc(Cl)cc1Cl (stereo unspecified),47*,·,·,23,28*,·,77*,98*
COc1cc2ccccc2cc1C(=O)N(CCN(C)C)c1nc2ccc(Br)cc2s1,1,-5,23,-15,26*,-18,29*,36*
CCNC(=O)C1(C)CCN(C(=O)c2ccc3c(c2)OCO3)C1 (stereo unspecified),1,·,·,-19,·,·,·,·
O=C(NC(=S)Nc1cccc([N+](=O)[O-])c1)C1CCCCC1,1,-36,7,-2,32*,-17,33*,39*
COc1ccc(NC(=O)c2cccc(Oc3ccc([N+](=O)[O-])cc3Cl)c2)cc1,2,-13,12,20,34*,-12,11,36*
